Data set [1] is described as follows: Clearance in mouse microsomes assessed per mg of protein. The data set is classed as ADME, Liver, Microsome. The procedure, abridged:
(§1)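 Intrinsic clearance in human and mouse liver microsomes, expressed as µl/min/mg protein.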

A further data set has as its target Gamma-secretase. In words: Inhibition of human gamma secretase in HEK293 cells assessed as reduction of amyloid beta level by ELISA. The data set is classed as cell-based.
Data set [2] can be described thus: Clearance in human microsomes assessed per mg of protein. It is filed as ADME, Microsome. The procedure, abridged:
as §1

Data set [3] can be described thus: Distribution coefficient, log D of the compound. As to conditions: octanol/water. The data set is classed as physicochemical.
Data set [4] is described as follows: Solubility of the compound. It is filed as physicochemical.
The nature of data set [5]: Drug level in PS2APP transgenic mouse brain at 20 mg/kg, po after 2 hrs. As to conditions: read-out: Drug uptake. It is filed as ADME, organism-based. Set-up: dose 20 mg/kg, route oral. The procedure, abridged: (§2)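 Single 20 mg/kg oral dose in mice; plasma and brain concentrations taken at 2 h, brain/plasma ratio calculated; N = 3.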
A short description of data set [6]: Ratio of drug level in brain to plasma in PS2APP transgenic mouse at 20 mg/kg, po after 2 hrs. As to conditions: read-out: BPR. Set-up: dose 20 mg/kg, route oral. It is filed as ADME, organism-based. The procedure, abridged:
as §2

Another data set has as its system MDR1. In words: Permeability from apical to basolateral side of pig LLC-PK1 cell transfected with human MDR1. As to conditions: read-out: permeability. It is filed as ADME, cell-based, Sus scrofa. The procedure, abridged: (§3)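 Bidirectional transport across LLC-PK1 monolayers exogenously expressing human MDR1 (P-gp), compound at 1 μM; apical-to-basolateral and reverse permeabilities measured, export ratio derived; run with and without elacridar (5 μM) as transport inhibitor. Passive permeability estimated from experiments with active transport inhibited.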

Data set [7] relates to Mus musculus. The data set can be described thus: Inhibition of human gamma secretase expressed in PS2APP transgenic mouse at 20 mg/kg, po after 3 days. It is filed as functional, organism-based. Further details: dose 20 mg/kg. The procedure, abridged:
(§4)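 PS2APP transgenic mice (human APP driven by neuron-specific Thy1 promoter) dosed 3 × 20 mg/kg po or ip; γ-secretase inhibition read as accumulation of CTFβ in total brain by Western blot, chemiluminescent band quantified and normalized to an endogenous control protein; reference inhibitor LY411575.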

Data set [8] concerns LLC-PK1. The data set can be described thus: Ratio of permeability from basolateral to apical over apical to basolateral side of the pig LLC-PK1 cell transfected with human MDR1 at 1 uM in presence of elacridar. The data set is classed as ADME, cell-based, Sus scrofa. Particulars: llc-pk1, 1 µM. The procedure, abridged: as §3
The subject of data set [9] is LLC-PK1. The data set can be described thus: Ratio of permeability from basolateral to apical over apical to basolateral side of the pig LLC-PK1 cell transfected with human MDR1 at 1 uM. The data set is classed as ADME, cell-based, Sus scrofa. Particulars: llc-pk1, 1 µM. The procedure, abridged:
as §3

Data set [10] relates to Mus musculus. In words: Inhibition of human gamma secretase expressed in PS2APP transgenic mouse at 20 mg/kg, ip after 3 days. Set-up: dose 20 mg/kg. It is filed as functional, organism-based. The procedure, abridged: as §4

SMILES strings stand for the structures. The source made the active and inactive calls. No cut-off for these calls is given here.

As to `O=C(NC1CC1)c1ccc(CN([C@@H]2CCC(F)(F)CNC2=O)S(=O)(=O)c2ccc(Cl)cc2)cc1`, the microsomal CLint (usually a measure of how fast metabolising enzymes remove a compound, apart from limits set by blood flow) in [1] turned out to be 5.4 µL/min/mg.

`CC1(C)CCNC(=O)[C@H](N(Cc2ccc(C(=O)NC3CC3)cc2)S(=O)(=O)c2ccc(Cl)cc2)C1`: the IC50 (as a rule, the concentration that inhibits the measured activity by half) at Gamma-secretase came out at 15 nM. The microsomal CLint amounted to 655 µL/min/mg in data set [1] and 36 µL/min/mg in [2].

For `CC(C)C[C@H](C(=O)NO)N(Cc1ccc2c(c1)OCO2)S(=O)(=O)c1ccc(Cl)cc1`, the IC50 on Gamma-secretase amounted to 2600 nM.

In the case of `CC1(C)CCCC(N(Cc2ccc(C(=O)NC3CC3)cc2)S(=O)(=O)c2ccc(Cl)cc2)C(=O)N1` (centres undefined), the IC50 at Gamma-secretase is > 20000 nM.

`O=C1NCCC1N(Cc1ccc2c(c1)OCO2)S(=O)(=O)c1ccc(Cl)cc1` (centres undefined): the IC50 on Gamma-secretase is > 20000 nM.

Turning to `CN(C)C(=O)c1ccc(CN(C2CCCCNC2=O)S(=O)(=O)c2ccc(Cl)cc2)cc1` (centres undefined), on Gamma-secretase, the IC50 stood at 2000 nM.

In the case of `COc1ccc(CN(C2CCCCNC2=O)S(=O)(=O)c2ccc(Cl)cc2)cn1` (centres undefined), the IC50 on Gamma-secretase was 900 nM.

For the molecule `CC(C)C[C@H](C(N)=O)N(Cc1ccc2c(c1)OCO2)S(=O)(=O)c1ccc(Cl)cc1`, in data set [3], the logD (commonly the decadic logarithm of the distribution of all forms, ionised or not, between an organic phase and buffer at a given pH) is > 3. Besides, in [4], the solubility (in general, the concentration that dissolves in the medium under given conditions) was < 1 µg/mL. Further, the IC50 on Gamma-secretase was 8 nM. In addition, the microsomal CLint in data set [1] is 282 µL/min/mg; in data set [2] it was 34 µL/min/mg.

On to `CC(C)(C)C1CCNC(=O)C(N(Cc2ccc(C(=O)NC3CC3)cc2)S(=O)(=O)c2ccc(Cl)cc2)C1` (racemic), for which the IC50 at Gamma-secretase was 120 nM. The microsomal CLint in [1] was 110 µL/min/mg; in data set [2] it was 93 µL/min/mg.

`CC1(C)CCC(N(Cc2ccc(C(=O)NC3CC3)cc2)S(=O)(=O)c2ccc(Cl)cc2)C(=O)NC1` (centres undefined): the IC50 on Gamma-secretase stood at 3500 nM.

Turning to `O=C1NCCCC1N(Cc1ccc2c(c1)OCO2)S(=O)(=O)c1ccc(Cl)cc1` (centres undefined), on Gamma-secretase, the IC50 was 14000 nM.

As for `COc1ccc(CN(C2CCCCNC2=O)S(=O)(=O)c2ccc(Cl)cc2)c(F)c1` (centres undefined), at Gamma-secretase, the IC50 came out at 150 nM.

For the molecule `COc1ccc(CN([C@@H]2CC(F)(F)CCNC2=O)S(=O)(=O)c2ccc(Cl)cc2)cn1`, the concentration at 2 h in [5] amounted to 60 ng/g. Moreover, in [6], the Kp at 2 h was determined as 0.06. Besides, the half-maximal inhibitory concentration (IC50) on Gamma-secretase came out at 30 nM. The Papp A→B in the data set with MDR1 worked out at 28 ×10⁻⁶ cm/s. Moreover, the result in the data set on Mus musculus [7] was Active. Also, the microsomal CLint was found to be 72 µL/min/mg in data set [1] and 9 µL/min/mg in data set [2]. The values for the Ratio with LLC-PK1 [8] and in the data set with LLC-PK1 [9] were 1 and 2.2, respectively.

Consider `O=C(NC1CC1)c1ccc(CN(C2CCCCNC2=O)S(=O)(=O)c2ccc(Cl)cc2)cc1` (centres undefined), for which the IC50 at Gamma-secretase turned out to be 170 nM.

As to `CC(C)C1CCNC(=O)C(N(Cc2ccc(C(=O)NC3CC3)cc2)S(=O)(=O)c2ccc(Cl)cc2)C1` (racemic), the IC50 on Gamma-secretase was determined as 40 nM. Further, the microsomal CLint came out at 203 µL/min/mg in [1] and 51 µL/min/mg in [2].

On to `NC(=O)c1ccc(CN([C@@H]2CCCCNC2=O)S(=O)(=O)c2ccc(Cl)cc2)cc1`, for which the IC50 on Gamma-secretase turned out to be 80 nM.

Regarding `CC1(C)CCCNC(=O)C1N(Cc1ccc(C(=O)NC2CC2)cc1)S(=O)(=O)c1ccc(Cl)cc1` (centres undefined), the IC50 on Gamma-secretase stood at 390 nM.

As to `O=C(NC1CC1)c1ccc(CN(C2CC(C(F)(F)F)CCNC2=O)S(=O)(=O)c2ccc(Cl)cc2)cc1` (racemic), at Gamma-secretase, the IC50 is 20 nM. The microsomal CLint in [1] amounted to 39 µL/min/mg; in [2] it was 19 µL/min/mg.

For `COc1ccc(CN([C@@H]2CC(F)(F)CCNC2=O)S(=O)(=O)c2ccc(Cl)cc2)c(F)c1`, the IC50 on Gamma-secretase stood at 20 nM. In addition, the microsomal CLint in [1] was 105 µL/min/mg; in [2], 13 µL/min/mg.

For the molecule `COc1ccc(CN([C@@H]2CC(F)(F)CCNC2=O)S(=O)(=O)c2ccc(Cl)cc2)c(F)c1F`, the Kp at 2 h in data set [6] is < 0.1. For the same molecule, the figures for the microsomal CLint in data set [1] and in data set [2] were 121 µL/min/mg and 19 µL/min/mg, respectively.

Regarding `O=C1NCCCCCC1N(Cc1ccc2c(c1)OCO2)S(=O)(=O)c1ccc(Cl)cc1` (centres undefined), the IC50 on Gamma-secretase is 9000 nM.

Take `CC1(C)CCNC(=O)C(N(Cc2ccc(C(=O)NC3CC3)cc2)S(=O)(=O)c2ccc(Cl)cc2)C1` (centres undefined): on Gamma-secretase, the 50% inhibitory concentration (IC50) worked out at 6 nM. For the same molecule, the microsomal CLint in data set [1] is 191 µL/min/mg; in data set [2], 45 µL/min/mg.

On to `O=C(NC1CC1)c1ccc(CN([C@@H]2CC(F)(F)CCNC2=O)S(=O)(=O)c2ccc(Cl)cc2)cc1`, for which the outcome in the data set on Mus musculus [10] and with Mus musculus [7] was inactive. Also, at Gamma-secretase, the IC50 was found to be 4 nM. Further, the microsomal CLint in data set [1] is 2.2 µL/min/mg; in data set [2], 1.9 µL/min/mg.

In the case of `O=C(O)CCc1ccc(CN([C@@H]2CCCCNC2=O)S(=O)(=O)c2ccc(Cl)cc2)cc1`, the IC50 at Gamma-secretase worked out at 140 nM.

These data come from ChEMBL document CHEMBL1142379, “Substituted 2-oxo-azepane derivatives are potent, orally active gamma-secretase inhibitors” (Bioorg Med Chem Lett, 2008).
